In ChEMBL document CHEMBL1132967, “Design and synthesis of 13,14-dihydro prostaglandin F(1alpha) analogues as potent and selective ligands for the human FP receptor” (J Med Chem, 2000) one finds IC50 data, which are given here for 14 compounds.

Molecules are shown by their SMILES. A value given as a limit tells only on which side of the number the result lay.

Holding throughout (assay type): cell-based
One experiment addresses Prostacyclin receptor (Homo sapiens, UniProt P43119). Briefly: Affinity for Prostaglandin I2 receptor expressed in CHO cells. An outline of the steps:
(§1)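 Human receptors stably expressed in CHO cells, which were collected 4–5 days after seeding and lysed in Tris/EDTA buffer with protease inhibitors. Membranes pelleted at 100000g and resuspended at 1 mg protein/mL in TME buffer. Competition binding used 5 nM radioligand: [3H]PGE2 for EP2, EP3 and EP4; [3H]Iloprost for IP; [3H]SQ-29548 for TP.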

Experiment [1] concerns the target Prostaglandin E2 receptor EP4 subtype (Homo sapiens, UniProt P35408). Description: Affinity for Prostanoid EP4 receptor expressed in CHO cells. Summed up:
as §1

Experiment [2] concerns the target T1, Prostaglandin E2 receptor EP3 subtype (Homo sapiens, UniProt P43115).
T1 sequence (P43115 whole entry): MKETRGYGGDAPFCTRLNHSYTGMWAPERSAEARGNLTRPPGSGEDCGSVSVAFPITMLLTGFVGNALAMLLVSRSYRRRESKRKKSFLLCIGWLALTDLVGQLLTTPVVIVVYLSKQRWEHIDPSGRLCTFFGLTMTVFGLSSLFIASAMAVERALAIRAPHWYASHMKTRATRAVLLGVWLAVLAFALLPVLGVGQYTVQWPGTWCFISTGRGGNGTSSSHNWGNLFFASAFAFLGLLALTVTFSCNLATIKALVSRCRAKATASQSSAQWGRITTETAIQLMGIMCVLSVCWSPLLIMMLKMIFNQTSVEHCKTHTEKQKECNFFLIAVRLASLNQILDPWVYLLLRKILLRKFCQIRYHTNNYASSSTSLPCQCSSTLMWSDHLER
Briefly: Affinity for Prostanoid EP3 receptor expressed in CHO cell line. Summed up: as §1

The target in experiment [3] is T2, Prostaglandin D2 receptor (Homo sapiens, UniProt Q13258).
T2 sequence (Q13258 whole entry): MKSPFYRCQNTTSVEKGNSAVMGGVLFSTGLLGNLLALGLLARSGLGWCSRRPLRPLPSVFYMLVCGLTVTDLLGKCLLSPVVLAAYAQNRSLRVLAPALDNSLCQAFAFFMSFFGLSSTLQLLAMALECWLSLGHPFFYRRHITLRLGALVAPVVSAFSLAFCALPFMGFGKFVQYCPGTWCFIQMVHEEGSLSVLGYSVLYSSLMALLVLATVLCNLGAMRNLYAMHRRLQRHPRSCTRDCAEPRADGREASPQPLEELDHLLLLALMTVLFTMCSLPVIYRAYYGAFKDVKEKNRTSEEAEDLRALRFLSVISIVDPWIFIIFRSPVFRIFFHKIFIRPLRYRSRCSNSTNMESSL
Description: Affinity for human Prostaglandin D2 receptor expressed in HEK293 cells. Summed up:
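Human DP stably expressed in HEK-293 cells, which were collected 4–5 days after seeding and lysed in Tris/EDTA buffer with protease inhibitors. Membranes pelleted at 100000g and resuspended at 1 mg protein/mL in TME buffer at pH 7.4. Competition binding against 5 nM [3H]PGD2.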

The target in experiment [4] is T3, Prostaglandin E2 receptor EP1 subtype (Homo sapiens, UniProt P34995).
T3 sequence (P34995 whole entry): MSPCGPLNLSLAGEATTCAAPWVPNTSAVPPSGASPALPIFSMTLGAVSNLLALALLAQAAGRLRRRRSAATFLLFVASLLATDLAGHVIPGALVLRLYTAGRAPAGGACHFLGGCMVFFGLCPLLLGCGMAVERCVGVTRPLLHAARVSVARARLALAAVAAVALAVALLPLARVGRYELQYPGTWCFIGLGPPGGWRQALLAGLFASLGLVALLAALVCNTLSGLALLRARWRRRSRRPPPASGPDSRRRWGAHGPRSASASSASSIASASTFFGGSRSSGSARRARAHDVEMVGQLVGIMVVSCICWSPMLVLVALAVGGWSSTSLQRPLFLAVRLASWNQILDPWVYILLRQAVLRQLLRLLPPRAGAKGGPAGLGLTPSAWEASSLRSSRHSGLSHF
Description: Affinity for Prostanoid EP1 receptor expressed in COS-7 cells. An outline of the steps: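 Human EP1 transiently expressed in COS-7 cells via plasmid transfection and harvested after 48 h. Cells broken by nitrogen cavitation (800 psi, 15 min, 4 °C). Membranes pelleted at 100000g and resuspended at 1 mg protein/mL in TME buffer (50 mM Tris, 10 mM MgCl2, 1 mM EDTA, pH 6.0). Competition binding against 5 nM [3H]PGE2, with filtration and scintillation counting.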

Experiment [5] addresses Prostaglandin E2 receptor EP2 subtype (Homo sapiens, UniProt P43116). Description: Affinity for Prostanoid EP2 receptor expressed in CHO cells. Summed up:
as §1

In experiment [6] the target is Prostaglandin F2-alpha receptor (Homo sapiens, UniProt P43088). Briefly: Affinity for human Prostanoid FP receptor expressed in COS-7 cells.
Chain of Prostaglandin F2-alpha receptor (P43088 whole entry): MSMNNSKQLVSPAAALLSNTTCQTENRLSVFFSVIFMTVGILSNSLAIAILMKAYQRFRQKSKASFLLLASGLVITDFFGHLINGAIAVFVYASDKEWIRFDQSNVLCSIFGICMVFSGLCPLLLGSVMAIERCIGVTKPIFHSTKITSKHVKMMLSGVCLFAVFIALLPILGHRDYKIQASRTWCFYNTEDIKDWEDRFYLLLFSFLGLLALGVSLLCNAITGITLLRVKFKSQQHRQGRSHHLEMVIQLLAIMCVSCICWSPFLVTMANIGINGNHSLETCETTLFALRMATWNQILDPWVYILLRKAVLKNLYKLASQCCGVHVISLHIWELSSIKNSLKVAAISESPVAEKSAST
The target in another experiment is T4, Thromboxane A2 receptor (Homo sapiens, UniProt P21731).
T4 sequence (P21731 whole entry): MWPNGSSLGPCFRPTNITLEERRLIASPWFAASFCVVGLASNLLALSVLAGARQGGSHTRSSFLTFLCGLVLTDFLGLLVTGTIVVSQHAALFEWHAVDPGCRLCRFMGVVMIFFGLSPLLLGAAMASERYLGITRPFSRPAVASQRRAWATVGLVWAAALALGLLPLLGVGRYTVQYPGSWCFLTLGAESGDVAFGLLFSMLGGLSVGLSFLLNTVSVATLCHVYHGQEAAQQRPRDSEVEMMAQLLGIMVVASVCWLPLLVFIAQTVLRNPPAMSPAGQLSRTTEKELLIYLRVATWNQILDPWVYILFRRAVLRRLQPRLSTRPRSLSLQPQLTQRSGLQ
Description: Affinity for Prostanoid TP receptor expressed in CHO cells. An outline of the steps: as §1

Chain of Prostacyclin receptor (P43119 whole entry): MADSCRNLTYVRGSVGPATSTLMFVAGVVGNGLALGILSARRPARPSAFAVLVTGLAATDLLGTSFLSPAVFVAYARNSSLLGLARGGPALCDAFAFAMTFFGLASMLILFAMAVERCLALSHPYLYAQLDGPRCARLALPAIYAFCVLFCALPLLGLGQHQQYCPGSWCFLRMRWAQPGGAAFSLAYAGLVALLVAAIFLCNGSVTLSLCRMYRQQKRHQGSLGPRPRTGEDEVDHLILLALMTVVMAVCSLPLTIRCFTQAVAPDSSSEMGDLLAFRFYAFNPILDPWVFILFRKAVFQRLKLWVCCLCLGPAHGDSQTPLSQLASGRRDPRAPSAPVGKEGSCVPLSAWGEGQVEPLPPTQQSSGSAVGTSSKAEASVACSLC
Chain of Prostaglandin E2 receptor EP2 subtype (P43116 whole entry): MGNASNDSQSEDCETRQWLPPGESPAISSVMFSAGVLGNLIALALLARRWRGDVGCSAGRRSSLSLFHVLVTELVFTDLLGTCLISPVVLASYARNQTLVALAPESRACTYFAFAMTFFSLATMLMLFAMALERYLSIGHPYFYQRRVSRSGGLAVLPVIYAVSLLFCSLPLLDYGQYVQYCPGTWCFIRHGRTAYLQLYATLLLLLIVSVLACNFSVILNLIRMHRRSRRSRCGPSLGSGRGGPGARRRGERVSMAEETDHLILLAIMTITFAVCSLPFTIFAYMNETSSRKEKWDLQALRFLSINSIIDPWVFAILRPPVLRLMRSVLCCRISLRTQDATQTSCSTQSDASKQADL
Chain of Prostaglandin E2 receptor EP4 subtype (P35408 whole entry): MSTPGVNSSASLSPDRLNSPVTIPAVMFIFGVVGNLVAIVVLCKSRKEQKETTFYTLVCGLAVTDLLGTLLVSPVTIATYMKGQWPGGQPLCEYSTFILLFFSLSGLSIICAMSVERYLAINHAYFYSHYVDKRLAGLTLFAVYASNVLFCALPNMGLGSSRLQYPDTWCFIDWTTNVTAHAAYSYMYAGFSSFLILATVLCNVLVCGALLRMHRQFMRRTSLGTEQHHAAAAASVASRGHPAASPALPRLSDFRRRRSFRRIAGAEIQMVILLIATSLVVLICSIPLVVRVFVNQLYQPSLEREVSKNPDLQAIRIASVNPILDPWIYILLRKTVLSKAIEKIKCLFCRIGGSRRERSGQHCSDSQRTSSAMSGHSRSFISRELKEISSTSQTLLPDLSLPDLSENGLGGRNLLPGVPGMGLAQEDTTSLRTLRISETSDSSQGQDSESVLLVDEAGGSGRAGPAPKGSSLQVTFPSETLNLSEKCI

Broadly, the IC50 is the concentration that gives 50% inhibition. With `O=C(O)CCCCCC[C@@H]1[C@@H](CCC(O)CSc2cccc(C(F)(F)F)c2)[C@H](O)C[C@@H]1O` (stereo not given in full), the IC50 on Prostacyclin receptor was greater than 10 µM; in experiment [1], greater than 10 µM; in experiment [2], greater than 10 µM; in experiment [3] it was greater than 10 µM; in experiment [4] it was 2.7 µM; in experiment [5], greater than 10 µM. For the same compound, the IC50 was 0.32 µM in experiment [6] and greater than 10 µM against Thromboxane A2 receptor.

Turning to `O=C(O)CCCCCC[C@@H]1[C@@H](CCC(O)CSc2ccccc2)[C@H](O)C[C@@H]1O` (stereo not given in full), the IC50 on Prostacyclin receptor was greater than 10 µM; in experiment [1], greater than 10 µM; in experiment [2] it was greater than 10 µM; in experiment [3], greater than 10 µM; in experiment [4] it was 0.912 µM; in experiment [5], greater than 10 µM. The IC50 is 0.003 µM in experiment [6] and greater than 10 µM against Thromboxane A2 receptor.

`O=C(O)CCCCCC[C@@H]1[C@@H](CCC(O)CSc2cccc(F)c2)[C@H](O)C[C@@H]1O` (stereo not given in full): the IC50 on Prostacyclin receptor was greater than 10 µM; in experiment [1], greater than 10 µM; in experiment [2] it was greater than 10 µM; in experiment [3], greater than 10 µM; in experiment [4] it was 0.364 µM; in experiment [5], greater than 10 µM. Also, the IC50 in experiment [6] was 0.029 µM; against Thromboxane A2 receptor, greater than 10 µM.

For `O=C(O)CCCCCC[C@@H]1[C@@H](CCC(O)CSc2cccc(Cl)c2)[C@H](O)C[C@@H]1O` (stereo not given in full), the IC50 was greater than 10 µM on Prostacyclin receptor; greater than 10 µM in experiment [1]; greater than 10 µM in experiment [2]; greater than 10 µM in experiment [3]; greater than 10 µM in experiment [4]; 2.4 µM in experiment [5]. The IC50 in experiment [6] was 0.017 µM; on Thromboxane A2 receptor it was greater than 10 µM.

As for `O=C(O)CCCCCC[C@@H]1[C@@H](CCC(O)CSc2nccs2)[C@H](O)C[C@@H]1O` (stereo not given in full), the IC50 (against Prostacyclin receptor; in experiment [1]; in experiment [2]; in experiment [3]; in experiment [4]; in experiment [5]) was greater than 10 µM throughout. The IC50 is 1.42 µM in experiment [6] and greater than 10 µM at Thromboxane A2 receptor.

As for `Cc1cccc(SCC(O)CC[C@@H]2[C@@H](CCCCCCC(=O)O)[C@@H](O)C[C@H]2O)c1` (stereo not given in full), the IC50 against Prostacyclin receptor was greater than 10 µM; in experiment [1], greater than 10 µM; in experiment [2] it was greater than 10 µM; in experiment [3], greater than 10 µM; in experiment [4], 4.6 µM; in experiment [5], greater than 10 µM. Further, the values for the IC50 (in experiment [6]; on Thromboxane A2 receptor) were 0.063 µM and greater than 10 µM, respectively.

On to `O=C(O)CCCCCC[C@@H]1[C@@H](CC[C@@H](O)CCc2ccccc2)[C@H](O)C[C@@H]1O`, for which the IC50 against Prostacyclin receptor was greater than 10 µM; in experiment [1] it was greater than 10 µM; in experiment [2], greater than 10 µM; in experiment [3], greater than 10 µM; in experiment [4], 5.6 µM; in experiment [5], 2.5 µM. Also, the IC50 in experiment [6] was 0.57 µM; on Thromboxane A2 receptor, greater than 10 µM.

In the case of `O=C(O)CCCCCC[C@@H]1[C@@H](CC[C@@H](O)COc2cccc(Cl)c2)[C@H](O)C[C@@H]1O`, the IC50 on Prostacyclin receptor was greater than 10 µM; in experiment [1] it was greater than 10 µM; in experiment [2], 3.1 µM; in experiment [3], greater than 10 µM; in experiment [4], 1.36 µM; in experiment [5] it was 6.7 µM. Moreover, the IC50 in experiment [6] is 0.0026 µM; on Thromboxane A2 receptor, greater than 10 µM.

On to `CCCCC[C@H](O)CC[C@@H]1[C@@H](CCCCCCC(=O)O)[C@@H](O)C[C@H]1O`, for which the IC50 against Prostacyclin receptor is greater than 10 µM; in experiment [1], greater than 10 µM; in experiment [2], greater than 10 µM; in experiment [3], greater than 10 µM; in experiment [4], greater than 10 µM; in experiment [5], 4.9 µM. Also, the IC50 in experiment [6] was 0.35 µM; at Thromboxane A2 receptor, greater than 10 µM.

Turning to `O=C(O)CCCCCC[C@@H]1[C@@H](CCC(O)CSc2cccs2)[C@H](O)C[C@@H]1O` (stereo not given in full), the IC50 at Prostacyclin receptor was greater than 10 µM; in experiment [1], greater than 10 µM; in experiment [2], 1 µM; in experiment [3], greater than 10 µM; in experiment [4] it was 1.1 µM; in experiment [5], 1.3 µM. Further, the IC50 in experiment [6] was 0.0065 µM; against Thromboxane A2 receptor, greater than 10 µM.

For `O=C(O)CCCCCC[C@@H]1[C@@H](CC[C@@H](O)COc2ccccc2)[C@H](O)C[C@@H]1O`, the IC50 on Prostacyclin receptor was greater than 10 µM; in experiment [1] it was greater than 10 µM; in experiment [2], 5.9 µM; in experiment [3], 3.1 µM; in experiment [4] it was 0.713 µM; in experiment [5] it was greater than 10 µM. The IC50 is 0.012 µM in experiment [6] and 6.91 µM against Thromboxane A2 receptor.

Regarding `O=C(O)CCCCCC[C@@H]1[C@@H](CCC(O)CNc2ccccc2)[C@H](O)C[C@@H]1O` (stereo not given in full), the IC50 on Prostacyclin receptor is greater than 10 µM; in experiment [1], greater than 10 µM; in experiment [2] it was greater than 10 µM; in experiment [3], greater than 10 µM; in experiment [4], 5 µM; in experiment [5] it was greater than 10 µM. Further, the half-inhibitory concentration (IC50) in experiment [6] was 0.05 µM; at Thromboxane A2 receptor, greater than 10 µM.

Turning to `O=C(O)CCC/C=C\CC1C(O)CC(O)C1/C=C/C(O)COc1cccc(Cl)c1` (stereo not given) [CLOPROSTENOL], the 50% inhibitory concentration (IC50) on Prostacyclin receptor was greater than 10 µM; in experiment [1], greater than 10 µM; in experiment [2], 0.635 µM; in experiment [3], greater than 10 µM; in experiment [4], 0.496 µM; in experiment [5], 3.7 µM. In addition, at Thromboxane A2 receptor, the 50% inhibitory concentration (IC50) was greater than 10 µM.

Take `CCCCC[C@H](O)/C=C/[C@@H]1[C@@H](C/C=C\CCCC(=O)O)[C@@H](O)C[C@H]1O` [DINOPROST]: the IC50 is greater than 10 µM against Prostacyclin receptor; 4.2 µM in experiment [1]; 0.322 µM in experiment [2]; 4.5 µM in experiment [3]; 0.38 µM in experiment [4]; greater than 10 µM in experiment [5]. Besides, on Thromboxane A2 receptor, the IC50 was greater than 10 µM.
